# From ChEMBL document CHEMBL1124904, “7-Oxabicyclo[2.2.1]heptyl carboxylic acids as thromboxane A2 antagonists: aza omega-chain analogues” (J Med Chem, 1990)
# What was measured:
# [1] = species: Homo sapiens; test: Ability to inhibit platelet aggregation of human platelet-rich plasma (PRP) induced by 800 uM of AA-IPA (arachidonic acid); type: functional; details: read-out: I50
# Outline: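 Human platelet-rich plasma; aggregation triggered by arachidonic acid at 800 μM. Test acids were also checked against ADP (20 μM)-induced aggregation. I50 taken as the concentration inhibiting aggregation.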
# [2] = species: Cavia porcellus; test: Evaluated for its potency in Guinea pig trachea (GPT) spirals in the presence of increasing concentrations; type: functional
# Outline: (§1)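 Guinea pig tracheal spirals contracted by U-46,619 in cumulative dose-response curves, repeated with increasing antagonist concentrations; Kb from analysis of the rightward shift.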
# [3] = test system: Cavia porcellus; test: Evaluated for the percent inhibition of arachidonate-induced hypertension resulting in decreases in blood pressure at 60 min after dosing (0.1 mg/kg iv) in anesthetized guinea pig.; type: functional
# Outline: (§2)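 Anesthetized guinea pig dosed iv with antagonist at 0.1 mg/kg (some at 1.0 mg/kg). Arachidonic acid 0.5 mg/kg iv given as challenge 3 or 60 min later. Airway resistance, dynamic compliance and blood pressure recorded; percent inhibition of each response.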
# [4] = test system: Cavia porcellus; test: Evaluated for the percent inhibition of arachidonate-induced air-way resistance at 3 min after dosing (0.1 mg/kg iv) in anesthetized guinea pig.; type: functional; outline: as §2
# [5] = test system: Cavia porcellus; test: Evaluated for the percent inhibition of arachidonate-induced air-way resistance at 60 min after dosing (0.1 mg/kg iv) in anesthetized guinea pig.; type: functional; outline: as §2
# [6] = test system: Cavia porcellus; test: Evaluated for the percent inhibition of arachidonate-induced dynamic compliance at 60 min after dosing (0.1 mg/kg iv) in anesthetized guinea pig.; type: functional; outline: as §2
# [7] = test system: Cavia porcellus; test: Evaluated for the percent inhibition of arachidonate-induced hypertension resulting in decreases in blood pressure at 3 min after dosing (0.1 mg/kg iv) in anesthetized guinea pig.; type: functional; outline: as §2
# [8] = species: Homo sapiens; test: Evaluated for ability to inhibit platelet aggregation of human platelet-rich plasma (PRP) induced by 11.9-epoxymethano-PGH2.; type: functional; details: read-out: I50
# Outline: (§3)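 Human PRP aggregation induced by U-46,619 (11,9-epoxymethano-PGH2, stable PGH2/TxA2 mimic) at 5 or 10 μM; I50 reported. Values are single determinations unless otherwise noted.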
# [9] = species: Rattus norvegicus; test: Evaluated for its potency Rat aorta (RA) strips in the presence of increasing concentrations; type: functional
# Outline: (§4)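 Rat aortic strips contracted by U-46,619 in cumulative dose-response curves, repeated with increasing antagonist concentrations; Kb from analysis of the rightward shift.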
# [10] = target: T1, Thromboxane A2 receptor (Homo sapiens, UniProt P21731); test: Binding affinity was determined from the inhibition of [3H]-SQ 29,548 binding to Thromboxane A2 receptor in human platelet membranes.; type: cell membranes
# T1 sequence (P21731 whole entry): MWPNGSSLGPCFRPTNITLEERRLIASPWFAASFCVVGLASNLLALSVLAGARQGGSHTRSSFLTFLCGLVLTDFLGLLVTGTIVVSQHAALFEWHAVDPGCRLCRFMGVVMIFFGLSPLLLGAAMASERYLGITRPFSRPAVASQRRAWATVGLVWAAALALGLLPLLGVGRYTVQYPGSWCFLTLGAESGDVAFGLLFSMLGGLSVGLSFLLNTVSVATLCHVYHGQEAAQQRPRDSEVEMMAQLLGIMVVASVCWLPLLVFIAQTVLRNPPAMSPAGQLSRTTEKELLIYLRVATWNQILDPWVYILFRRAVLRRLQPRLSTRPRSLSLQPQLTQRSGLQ
# Outline: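 Radioligand binding to human platelet membranes with [5,6-3H2]-SQ 29,548 as tracer; Kd derived from inhibition of specific binding.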
# [11] = test system: Cavia porcellus; test: Evaluated for the percent inhibition of arachidonate-induced dynamic compliance at 3 min after dosing (0.1 mg/kg iv) in anesthetized guinea pig.; type: functional; outline: as §2
# [12] = species: Cavia porcellus; test: Evaluated for its potency in guinea pig trachea (GPT) spirals in the presence of increasing concentrations; type: functional; outline: as §1
# [13] = species: Homo sapiens; test: Evaluated for ability to inhibit platelet aggregation of human platelet-rich plasma (PRP) induced by 11.9-epoxymethano-PGH2; type: functional; details: read-out: I50; outline: as §3
# [14] = species: Rattus norvegicus; test: Evaluated for its potency in rat aorta (RA) strips in the presence of increasing concentrations; type: functional; outline: as §4
smiles,measurement,setting,value
CCCCCC(=O)NC(C)(C)C(=O)NCC1C2CCC(O2)C1C/C=C/CCCC(=O)O (stereo not drawn),IC50,"[1]; Homo sapiens, Plasma",520 µM
O=C(O)CCC/C=C/CC1C2CCC(O2)C1CNC(=O)CNC(=O)c1ccccc1 (stereo not drawn),IC50,"[1]; Homo sapiens, Plasma",2.6 µM
CCCCCCCCC(=O)NCC1C2CCC(O2)C1C/C=C/CCCC(=O)O (stereo not drawn),IC50,"[1]; Homo sapiens, Plasma",15 µM
O=C(O)CCC/C=C/CC1C2CCC(O2)C1CNCC(=O)Nc1ccccc1 (stereo not drawn),IC50,"[1]; Homo sapiens, Plasma",5.3 µM
CCCCNC(=O)NCC(=O)NCC1C2CCC(O2)C1C/C=C/CCCC(=O)O (stereo not drawn),IC50,"[1]; Homo sapiens, Plasma",1 µM
CCCCCCNCC1C2CCC(O2)C1C/C=C/CCCC(=O)O (stereo not drawn),IC50,"[1]; Homo sapiens, Plasma",12 µM
COc1ccc(SCC(=O)NCC2C3CCC(O3)C2C/C=C/CCCC(=O)O)cc1 (stereo not drawn),IC50,"[1]; Homo sapiens, Plasma",1.4 µM
CCCCCCCCC(=O)NCC(=O)NCC1C2CCC(O2)C1C/C=C/CCCC(=O)O (stereo not drawn),Kb,"[2]; Cavia porcellus, Trachea",1.4 nM
same,Inhibition,[3],138%
same,Inhibition,[4],99%
same,Inhibition,[5],31%
same,Inhibition,[6],39%
same,Inhibition,[7],252%
same,IC50,"[8]; Homo sapiens, Plasma",1100 nM
same,IC50,"[1]; Homo sapiens, Plasma",0.22 µM
same,Kb,"[9]; Rattus norvegicus, Aorta",7.1 nM
same,Kd,[10],8.3 nM
same,Inhibition,[11],98%
O=C(O)CCC/C=C/CC1C2CCC(O2)C1CNC(=O)CNC(=O)CCCCC1CCCCC1 (stereo not drawn),Kb,[12],0.07 nM
same,IC50,[13],1950 nM
same,IC50,"[1]; Homo sapiens, Plasma",0.16 µM
same,Kb,[14],2.5 nM
same,Kd,[10],2.6 nM
CCCCCC(=O)NC(C)C(=O)NCC1C2CCC(O2)C1C/C=C/CCCC(=O)O (stereo in doubt; 48),IC50,[1],53 µM
CCCCCC(=O)NC(C)C(=O)NCC1C2CCC(O2)C1C/C=C/CCCC(=O)O (stereo in doubt; 49),IC50,[1],0.9 µM
O=C(O)CCC/C=C/CC1C2CCC(O2)C1CNCCNc1ccccc1 (stereo not drawn),IC50,"[1]; Homo sapiens, Plasma",65 µM
CCCCCCNC(=O)CC(=O)NC1C2CCC(O2)C1C/C=C/CCCC(=O)O (stereo not drawn),IC50,"[1]; Homo sapiens, Plasma",125 µM
COc1ccc(NCC(=O)NCC2C3CCC(O3)C2C/C=C/CCCC(=O)O)cc1 (stereo not drawn),IC50,"[1]; Homo sapiens, Plasma",13.5 µM
CCCCCCC(=O)OCC(=O)NCC1C2CCC(O2)C1C/C=C/CCCC(=O)O (stereo not drawn),IC50,"[1]; Homo sapiens, Plasma",0.66 µM
CC(C)(C)c1ccc(SCC(=O)NCC(=O)NCC2C3CCC(O3)C2C/C=C/CCCC(=O)O)cc1 (stereo not drawn),Kb,[12],0.1 nM
same,Inhibition,[3],184%
same,Inhibition,[4],98%
same,Inhibition,[5],43%
same,Inhibition,[6],26%
same,Inhibition,[7],191%
same,IC50,[13],150 nM
same,IC50,"[1]; Homo sapiens, Plasma",0.015 µM
same,Kb,[14],1.8 nM
same,Kd,[10],4.2 nM
same,Inhibition,[11],95%
O=C(O)CCC/C=C/CC1C2CCC(O2)C1CNC(=O)CCc1ccccc1 (stereo not drawn),IC50,"[1]; Homo sapiens, Plasma",3.3 µM
CCCCCNC(=O)CCNC(=O)C1C2CCC(O2)C1C/C=C/CCCC(=O)O (stereo not drawn),IC50,"[1]; Homo sapiens, Plasma",14 µM
CCCCOC(=O)NCC(=O)NCC1C2CCC(O2)C1C/C=C/CCCC(=O)O (stereo not drawn),IC50,"[1]; Homo sapiens, Plasma",1.1 µM
"O=C(O)CCC/C=C/CC1C2CCC(O2)C1CNNC(=O)Nc1ccccc1 (single isomer, unassigned; (+))",IC50,[1],0.02 µM
CCCCCC(=O)N(C)CC(=O)NCC1C2CCC(O2)C1C/C=C/CCCC(=O)O (stereo not drawn),IC50,"[1]; Homo sapiens, Plasma",3 µM
O=C(O)CCC/C=C/CC1C2CCC(O2)C1CNC(=O)NCc1ccccc1 (stereo not drawn),IC50,"[1]; Homo sapiens, Plasma",26 µM
"CCCCCCC(=O)NCC(=O)NCC1C2CCC(O2)C1C/C=C/CCCC(=O)O (single isomer, unassigned; (+))",Kb,"[2]; Cavia porcellus, Trachea",174 nM
same,IC50,"[1]; Homo sapiens, Plasma",6.6 µM
same,Kb,"[9]; Rattus norvegicus, Aorta",326 nM
O=C(O)CCC/C=C/CC1C2CCC(O2)C1CNNC(=O)Nc1ccccc1 (racemic),Inhibition,[3],59%
same,Inhibition,[4],97%
same,Inhibition,[5],42%
same,Inhibition,[6],56%
same,Inhibition,[7],151%
same,IC50,[1],0.09 µM
same,Inhibition,[11],96%
CCCCCNCCC1C2CCC(O2)C1C/C=C/CCCC(=O)O (stereo not drawn),IC50,"[1]; Homo sapiens, Plasma",340 µM
CCCCCCCNC(=O)CNC(=O)C1C2CCC(O2)C1C/C=C/CCCC(=O)O (stereo not drawn),IC50,"[1]; Homo sapiens, Plasma",30 µM
CCCCC(=O)NCCC(=O)NCC1C2CCC(O2)C1C/C=C/CCCC(=O)O (stereo not drawn),IC50,"[1]; Homo sapiens, Plasma",14 µM
CCCCCC/C(S)=N/C/C(S)=N/CC1C2CC[C@@H](O2)C1C/C=C/CCCC(=O)O (stereo partly drawn),IC50,"[8]; Homo sapiens, Plasma",9600 nM
same,IC50,"[1]; Homo sapiens, Plasma",0.97 µM
same,Kd,[10],26.4 nM
CCCCCNC(=O)CC(=O)NCC1C2CCC(O2)C1C/C=C/CCCC(=O)O (stereo not drawn),IC50,"[1]; Homo sapiens, Plasma",0.5 µM
CCCCCCCC(=O)NCC(=O)NCC1C2CCC(O2)C1C/C=C/CCCC(=O)O (stereo in doubt; 51),Kb,[2],2 nM
same,Inhibition,[3],130%
same,Inhibition,[4],97%
same,Inhibition,[5],79%
same,Inhibition,[6],74%
same,IC50,[8],430 nM
same,IC50,[1],0.22 µM
same,Kb,[9],3.4 nM
same,Kd,[10],17.5 nM
same,Inhibition,[11],98%
O=C(O)CCC/C=C/CC1C2CCC(O2)C1CNC(=O)CNC(=O)CCCC1CCCCC1 (stereo not drawn),Kb,[12],0.07 nM
same,Inhibition,[3],289%
same,Inhibition,[4],99%
same,Inhibition,[5],84%
same,Inhibition,[6],59%
same,Inhibition,[7],289%
same,IC50,[13],120 nM
same,IC50,"[1]; Homo sapiens, Plasma",0.045 µM
same,Kb,[14],0.9 nM
same,Kd,[10],1.1 nM
same,Inhibition,[11],97%
O=C(O)CCC/C=C/CC1C2CCC(O2)C1NC(=O)CCCc1ccccc1 (stereo not drawn),IC50,"[1]; Homo sapiens, Plasma",11 µM
O=C(O)CCC/C=C/CC1C2CCC(O2)C1CNC(=O)CNC(=O)CSc1ccccc1 (stereo not drawn),Kb,[12],2.4 nM
same,Inhibition,[3],235%
same,Inhibition,[4],98%
same,Inhibition,[5],53%
same,Inhibition,[6],42%
same,Inhibition,[7],287%
same,IC50,[13],110 nM
same,IC50,"[1]; Homo sapiens, Plasma",0.021 µM
same,Kb,[14],1.8 nM
same,Kd,[10],41.4 nM
same,Inhibition,[11],92%
O=C(O)CCC/C=C/CC1C2CCC(O2)C1CNNC(=O)Cc1ccccc1 (stereo not drawn),IC50,"[1]; Homo sapiens, Plasma",0.2 µM
O=C(O)CCC/C=C/CC1C2CCC(O2)C1CCNC(=O)Nc1ccccc1 (stereo not drawn),IC50,"[1]; Homo sapiens, Plasma",184 µM
O=C(O)Cc1ccc(CCNS(=O)(=O)c2ccc(Cl)cc2)cc1 [DALTROBAN],IC50,"[1]; Homo sapiens, Plasma",0.63 µM
O=C(O)CCC/C=C/CC1C2CCC(O2)C1CNC(=O)C(=O)Nc1ccccc1 (stereo not drawn),IC50,"[1]; Homo sapiens, Plasma",5.5 µM
CCCCCCCNC1C2CCC(O2)C1C/C=C/CCCC(=O)O (stereo not drawn),IC50,"[1]; Homo sapiens, Plasma",120 µM
CCCCCNC(=O)CCC(=O)NC1C2CCC(O2)C1C/C=C/CCCC(=O)O (stereo not drawn),IC50,"[1]; Homo sapiens, Plasma",160 µM
CCCCCC/C(S)=N/CC(=O)NCC1C2CCC(O2)C1C/C=C/CCCC(=O)O (stereo not drawn),Kb,"[2]; Cavia porcellus, Trachea",4.4 nM
same,Inhibition,[3],158%
same,Inhibition,[4],97%
same,Inhibition,[5],51%
same,Inhibition,[6],56%
same,Inhibition,[7],178%
same,IC50,"[8]; Homo sapiens, Plasma",230 nM
same,IC50,"[1]; Homo sapiens, Plasma",0.04 µM
same,Kb,"[9]; Rattus norvegicus, Aorta",1.1 nM
same,Kd,[10],12.4 nM
same,Inhibition,[11],94%
